Results reported in ChEMBL document CHEMBL1149395, “Beta-substituted cyclohexanecarboxamide: a nonpeptidic framework for the design of potent inhibitors of cathepsin K” (J Med Chem, 2006).

Target: T1, Cathepsin K (Oryctolagus cuniculus, UniProt P43236)
T1 sequence (P43236 whole entry): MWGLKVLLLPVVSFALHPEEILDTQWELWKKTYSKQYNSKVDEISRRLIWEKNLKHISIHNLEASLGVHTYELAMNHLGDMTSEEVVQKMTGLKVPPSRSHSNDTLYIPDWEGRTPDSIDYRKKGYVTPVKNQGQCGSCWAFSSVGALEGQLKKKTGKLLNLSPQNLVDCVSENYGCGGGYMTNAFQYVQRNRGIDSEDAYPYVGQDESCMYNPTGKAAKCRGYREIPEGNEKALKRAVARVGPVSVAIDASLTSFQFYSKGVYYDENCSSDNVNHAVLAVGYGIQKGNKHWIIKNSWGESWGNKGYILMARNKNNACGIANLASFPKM
Assay: Inhibitory activity against rabbit Cathepsin K
Details: not given

| SMILES | IC50 |
| --- | --- |
| CSc1ccc(-c2ccccc2C2CCC(F)(F)CC2C(=O)NCC#N)cc1 (racemic) | 0.5 nM |
| CSc1ccc(-c2ccccc2C2CCC(Cl)(Cl)CC2C(=O)NCC#N)cc1 (racemic) | 0.59 nM |
| N#CCNC(=O)C1CC(F)(F)CCC1c1ccccc1-c1ccc(F)cc1 (racemic) | 9.2 nM |
| CSc1ccc(-c2ccccc2[C@H]2CCC(F)(F)C[C@@H]2C(=O)NCC#N)cc1 | 9.2 nM |
| CSc1ccc(-c2ccccc2C2CCC(F)CC2C(=O)NCC#N)cc1 (racemic; form 2) | 12 nM |
| CSc1ccc(-c2ccccc2C2CCC(F)CC2C(=O)NCC#N)cc1 (racemic; form 1) | 3.7 nM |

Tested on: not listed separately
Assay: Plasma clearance in squirrel monkey at 1 mL/kg, po
Type: ADME, organism-based, Saimiri sciureus
Details: not given
How it was run: (§1)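 Single compounds given orally as suspensions in 1% methocel to animals fasted overnight, dosed in the morning. Oral dosing volumes were 10 mL/kg for rats, 5 mL/kg for dogs and 1 mL/kg for monkeys. Intravenous comparison dosing went via the jugular vein in PEG-200/H₂O (3:2) at 1 mL/kg. Plasma was sampled at regular intervals, precipitated with 1.5 volumes of acetonitrile, centrifuged and analysed by LC-MS.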

| SMILES | CL/F |
| --- | --- |
| CSc1ccc(-c2ccccc2C2CCC(F)CC2C(=O)NCC#N)cc1 (racemic; form 1) | 21 mL/min/kg |

Tested on: not listed separately
Assay: Half life in rat at 1 mL/kg, iv
Details: Sprague-Dawley, in vivo

| SMILES | half-life |
| --- | --- |
| N#CCNC(=O)[C@@H]1CCCC[C@H]1CS(=O)(=O)c1ccc(OC(F)(F)F)cc1 (racemic) | 20 min |
| CSc1ccc(-c2ccccc2[C@@H]2CCCC[C@H]2C(=O)NCC#N)cc1 (racemic) | 44 min |
| CSc1ccc(S(=O)(=O)C[C@@H]2CCCC[C@H]2C(=O)NCC#N)cc1 (mixture of isomers) | 5 min |
| N#CCNC(=O)[C@@H]1CCCC[C@H]1c1ccccc1-c1ccc(F)cc1 (racemic) | 45 min |

Target: Cathepsin K (Homo sapiens, UniProt P43235)
Assay: Inhibitory activity against humanized rabbit Cathepsin K
Details: not given

| SMILES | IC50 |
| --- | --- |
| N#CCNC(=O)[C@@H]1CCCC[C@H]1CSc1cc(Cl)ccc1Cl (racemic) | 150 nM |
| N#CCNC(=O)[C@@H]1CCCC[C@H]1CSc1ccc(Br)cc1 (racemic) | 33 nM |
| N#CCNC(=O)[C@@H]1CCCC[C@H]1CSc1ccc(O)cc1 (racemic) | 21 nM |
| N#CCNC(=O)[C@@H]1CCCC[C@H]1CSc1nc2ccccc2s1 (racemic) | 200 nM |
| N#CCNC(=O)[C@@H]1CCCC[C@H]1CSc1ncccn1 (racemic) | 990 nM |
| N#CCNC(=O)[C@@H]1CCCC[C@H]1CSc1ccccc1 (racemic) | 172 nM |
| N#CCNC(=O)[C@@H]1CCCC[C@H]1CSc1cccc(Cl)c1 (mixture of isomers) | 200 nM |
| CSc1ccc(SC[C@@H]2CCCC[C@H]2C(=O)NCC#N)cc1 (racemic) | 4.2 nM |
| CSc1ccc(-c2ccccc2C2CCC(F)(F)CC2C(=O)NCC#N)cc1 (racemic) | 0.46 nM |
| N#CCNC(=O)[C@@H]1CCCC[C@H]1CSc1ncc[nH]1 (relative stereo) | 410 nM |
| CSc1ccc(-c2ccccc2C2CCC(Cl)(Cl)CC2C(=O)NCC#N)cc1 (racemic) | 0.58 nM |
| COc1cccc(SC[C@@H]2CCCC[C@H]2C(=O)NCC#N)c1 (racemic) | 370 nM |
| N#CCNC(=O)C1CC(F)(F)CCC1c1ccccc1-c1ccc(F)cc1 (racemic) | 36 nM |
| COc1ccc(SC[C@@H]2CCCC[C@H]2C(=O)NCC#N)cc1 (racemic) | 28 nM |
| CSc1ccc(-c2ccccc2[C@H]2CCC(F)(F)C[C@@H]2C(=O)NCC#N)cc1 | 7.1 nM |
| CSc1ccc(-c2ccccc2C2CCC(F)CC2C(=O)NCC#N)cc1 (racemic; form 2) | 3.7 nM |
| CSc1ccc(-c2ccccc2C2CCC(F)CC2C(=O)NCC#N)cc1 (racemic; form 1) | 4.2 nM |
| CSc1ccc(-c2ccccc2[C@@H]2CCCC[C@H]2C(=O)NCC#N)cc1 (racemic) | 2.6 nM |
| CSc1ccc(S(=O)(=O)C[C@@H]2CCCC[C@H]2C(=O)NCC#N)cc1 (mixture of isomers) | 5 nM |

Target: Cathepsin (B and K) (Homo sapiens) (UniProt P43235+P07858)
Assay: Selectivity for Cathepsin B over Cathepsin K
Type: protein assay
Details: not given

| SMILES | Selectivity ratio |
| --- | --- |
| N#CCNC(=O)[C@@H]1CCCC[C@H]1CSc1ccc(Br)cc1 (racemic) | > 3100 |
| N#CCNC(=O)[C@@H]1CCCC[C@H]1CSc1ccc(O)cc1 (racemic) | 880 |
| N#CCNC(=O)[C@@H]1CCCC[C@H]1CSc1ccccc1 (racemic) | 31 |
| CSc1ccc(SC[C@@H]2CCCC[C@H]2C(=O)NCC#N)cc1 (racemic) | > 24000 |
| CSc1ccc(-c2ccccc2C2CCC(F)(F)CC2C(=O)NCC#N)cc1 (racemic) | > 120000 |
| CSc1ccc(-c2ccccc2C2CCC(Cl)(Cl)CC2C(=O)NCC#N)cc1 (racemic) | > 17000 |
| COc1ccc(SC[C@@H]2CCCC[C@H]2C(=O)NCC#N)cc1 (racemic) | > 3500 |
| CSc1ccc(-c2ccccc2[C@@H]2CCCC[C@H]2C(=O)NCC#N)cc1 (racemic) | > 3800 |
| CSc1ccc(S(=O)(=O)C[C@@H]2CCCC[C@H]2C(=O)NCC#N)cc1 (mixture of isomers) | 2000 |

Tested on: not listed separately
Assay: Half life in squirrel monkey at 1 mL/kg, po
Type: ADME, organism-based, Saimiri sciureus
Details: in vivo
How it was run: as §1

| SMILES | half-life |
| --- | --- |
| CSc1ccc(-c2ccccc2C2CCC(F)CC2C(=O)NCC#N)cc1 (racemic; form 1) | 48 min |

Tested on: not listed separately
Assay: Oral bioavailability in squirrel monkey at 1 mL/kg, po
Type: ADME, organism-based, Saimiri sciureus
Details: in vivo
How it was run: as §1

| SMILES | bioavailability |
| --- | --- |
| CSc1ccc(-c2ccccc2C2CCC(F)CC2C(=O)NCC#N)cc1 (racemic; form 1) | 28% |

Target: Cathepsin (S and K) (Homo sapiens) (UniProt P25774+P43235)
Assay: Selectivity for Cathepsin S over Cathepsin K
Type: protein assay
Details: not given

| SMILES | Selectivity ratio |
| --- | --- |
| N#CCNC(=O)[C@@H]1CCCC[C@H]1CSc1ccc(Br)cc1 (racemic) | > 3100 |
| N#CCNC(=O)[C@@H]1CCCC[C@H]1CSc1ccc(O)cc1 (racemic) | 110 |
| N#CCNC(=O)[C@@H]1CCCC[C@H]1CSc1ccccc1 (racemic) | 28 |
| CSc1ccc(SC[C@@H]2CCCC[C@H]2C(=O)NCC#N)cc1 (racemic) | 3200 |
| CSc1ccc(-c2ccccc2C2CCC(F)(F)CC2C(=O)NCC#N)cc1 (racemic) | 1100 |
| CSc1ccc(-c2ccccc2C2CCC(Cl)(Cl)CC2C(=O)NCC#N)cc1 (racemic) | 52 |
| COc1ccc(SC[C@@H]2CCCC[C@H]2C(=O)NCC#N)cc1 (racemic) | 960 |
| CSc1ccc(-c2ccccc2[C@@H]2CCCC[C@H]2C(=O)NCC#N)cc1 (racemic) | > 3800 |
| CSc1ccc(S(=O)(=O)C[C@@H]2CCCC[C@H]2C(=O)NCC#N)cc1 (mixture of isomers) | 1800 |

Tested on: not listed separately
Assay: Plasma clearance in rat at 1 mL/kg, iv
Details: Sprague-Dawley

| SMILES | clearance |
| --- | --- |
| N#CCNC(=O)[C@@H]1CCCC[C@H]1CS(=O)(=O)c1ccc(OC(F)(F)F)cc1 (racemic) | 42 mL/min/kg |
| CSc1ccc(-c2ccccc2[C@@H]2CCCC[C@H]2C(=O)NCC#N)cc1 (racemic) | 35 mL/min/kg |
| CSc1ccc(S(=O)(=O)C[C@@H]2CCCC[C@H]2C(=O)NCC#N)cc1 (mixture of isomers) | 38 mL/min/kg |
| N#CCNC(=O)[C@@H]1CCCC[C@H]1c1ccccc1-c1ccc(F)cc1 (racemic) | 50 mL/min/kg |

Target: T2, Cathepsin K (Homo sapiens, UniProt P43235)
T2 sequence (P43235 whole entry): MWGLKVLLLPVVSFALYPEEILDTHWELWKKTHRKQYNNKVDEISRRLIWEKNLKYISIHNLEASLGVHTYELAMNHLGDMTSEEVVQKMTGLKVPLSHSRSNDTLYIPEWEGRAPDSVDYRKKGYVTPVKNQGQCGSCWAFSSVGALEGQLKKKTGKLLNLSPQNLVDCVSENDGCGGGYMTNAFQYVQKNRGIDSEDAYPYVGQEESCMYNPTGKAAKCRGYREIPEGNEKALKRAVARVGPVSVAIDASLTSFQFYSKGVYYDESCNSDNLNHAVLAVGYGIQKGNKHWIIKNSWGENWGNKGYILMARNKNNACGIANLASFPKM
Assay: Inhibitory activity against human Cathepsin K
Details: not given

| SMILES | IC50 |
| --- | --- |
| N#CCNC(=O)[C@@H]1CCCC[C@H]1CSc1ccccc1 (racemic) | 140 nM |

Tested on: not listed separately
Assay: Half life in rat at 10 mL/kg, po
Type: ADME, organism-based
Details: Sprague-Dawley, in vivo
How it was run: as §1

| SMILES | half-life |
| --- | --- |
| CSc1ccc(-c2ccccc2C2CCC(F)(F)CC2C(=O)NCC#N)cc1 (racemic) | 210 min |
| CSc1ccc(-c2ccccc2C2CCC(Cl)(Cl)CC2C(=O)NCC#N)cc1 (racemic) | 186 min |
| N#CCNC(=O)C1CC(F)(F)CCC1c1ccccc1-c1ccc(F)cc1 (racemic) | 270 min |
| CSc1ccc(-c2ccccc2C2CCC(F)CC2C(=O)NCC#N)cc1 (racemic; form 1) | 90 min |

Tested on: not listed separately
Assay: Plasma clearance in rat at 10 mL/kg, po
Type: ADME, organism-based
Details: Sprague-Dawley
How it was run: as §1

| SMILES | CL/F |
| --- | --- |
| CSc1ccc(-c2ccccc2C2CCC(F)(F)CC2C(=O)NCC#N)cc1 (racemic) | 15 mL/min/kg |
| CSc1ccc(-c2ccccc2C2CCC(Cl)(Cl)CC2C(=O)NCC#N)cc1 (racemic) | 51 mL/min/kg |
| N#CCNC(=O)C1CC(F)(F)CCC1c1ccccc1-c1ccc(F)cc1 (racemic) | 37 mL/min/kg |
| CSc1ccc(-c2ccccc2C2CCC(F)CC2C(=O)NCC#N)cc1 (racemic; form 1) | 25 mL/min/kg |

Tested on: not listed separately
Assay: Oral bioavailability in rats at 10 mL/kg, po
Type: ADME, organism-based
Details: Sprague-Dawley, rat, in vivo
How it was run: as §1

| SMILES | bioavailability |
| --- | --- |
| CSc1ccc(-c2ccccc2C2CCC(F)(F)CC2C(=O)NCC#N)cc1 (racemic) | 53% |
| CSc1ccc(-c2ccccc2C2CCC(Cl)(Cl)CC2C(=O)NCC#N)cc1 (racemic) | 75% |
| N#CCNC(=O)C1CC(F)(F)CCC1c1ccccc1-c1ccc(F)cc1 (racemic) | 26% |
| CSc1ccc(-c2ccccc2C2CCC(F)CC2C(=O)NCC#N)cc1 (racemic; form 1) | 88% |

Target: Cathepsin (L and K) (Homo sapiens) (UniProt P43235+P07711)
Assay: Selectivity for Cathepsin L over Cathepsin K
Type: protein assay
Details: not given

| SMILES | Selectivity ratio |
| --- | --- |
| N#CCNC(=O)[C@@H]1CCCC[C@H]1CSc1ccc(Br)cc1 (racemic) | 71 |
| N#CCNC(=O)[C@@H]1CCCC[C@H]1CSc1ccc(O)cc1 (racemic) | 1700 |
| N#CCNC(=O)[C@@H]1CCCC[C@H]1CSc1ccccc1 (racemic) | 150 |
| CSc1ccc(SC[C@@H]2CCCC[C@H]2C(=O)NCC#N)cc1 (racemic) | 2200 |
| CSc1ccc(-c2ccccc2C2CCC(F)(F)CC2C(=O)NCC#N)cc1 (racemic) | 880 |
| CSc1ccc(-c2ccccc2C2CCC(Cl)(Cl)CC2C(=O)NCC#N)cc1 (racemic) | 450 |
| COc1ccc(SC[C@@H]2CCCC[C@H]2C(=O)NCC#N)cc1 (racemic) | 810 |
| CSc1ccc(-c2ccccc2[C@@H]2CCCC[C@H]2C(=O)NCC#N)cc1 (racemic) | 2800 |
| CSc1ccc(S(=O)(=O)C[C@@H]2CCCC[C@H]2C(=O)NCC#N)cc1 (mixture of isomers) | 740 |
